Results as given in ChEMBL document CHEMBL1629555, “Antimalarial activity of phenylthiazolyl-bearing hydroxamate-based histone deacetylase inhibitors” (Antimicrob Agents Chemother, 2008).
Activity calls are given as the source filed them. The rule behind the calls is not given here.

Key:
Mus musculus [1] = assay: Toxicity in Plasmodium berghei-infected mouse assessed as mortality at single dose of 80 mg/kg/day, po for 3 days; type: organism-based; parameters: route oral; settings: in vivo, 72 h
Plasmodium berghei [2] = assay: Antimalarial activity against Plasmodium berghei infected in mouse assessed as parasitemia level at 3.2 mg/kg/day for 3 days measured on day 3 in presence of 4 mg/kg/day chloroquine (reference value: 0.46%); type: functional
Plasmodium berghei [3] = assay: Antimalarial activity against Plasmodium berghei infected in mouse assessed as effect on cure rate at 12.8 mg/kg/day for 3 days measured on day 6 in presence of 16 mg/kg/day chloroquine; type: functional, organism-based
How it was run: (§1)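 Mice were infected ip with 10^6 P. berghei-parasitized erythrocytes. The compound was given orally once daily on days 3, 4 and 5 post-infection in hydroxyethylcellulose-Tween 20 vehicle, alone or together with chloroquine, with 5 mice per dose group. Parasitemia (%) was read on days 3 and 6, and cures were counted as animals cured out of 5.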

Plasmodium berghei [4] = assay: Antimalarial activity against Plasmodium berghei infected in mouse assessed as parasitemia level at 160 mg/kg/day for 3 days measured on day 6 (reference value: 37%); type: functional; how it was run: as §1
Plasmodium falciparum [5] = assay: Antimicrobial activity against Plasmodium falciparum D6 infected in Aotus lemurinus lemurinus monkey at […] in presence of 4 mg/kg chloroquine; type: functional
Plasmodium falciparum [6] = assay: Antimalarial activity against drug-resistant Plasmodium falciparum TM90C2A; type: functional, organism-based
Plasmodium berghei [7] = assay: Antimalarial activity against Plasmodium berghei infected in mouse assessed as parasitemia level at 12.8 mg/kg/day for 3 days measured on day 6 in presence of 16 mg/kg/day chloroquine (reference value: 37%); type: functional; how it was run: as §1
Plasmodium berghei [8] = assay: Antimalarial activity against Plasmodium berghei infected in mouse assessed as effect on cure rate at 3.2 mg/kg/day for 3 days measured on day 6 in presence of 4 mg/kg/day chloroquine (reference value: 37%); type: functional, organism-based
[9] = target: T1, Histone deacetylase (Plasmodium falciparum 3D7) (UniProt Q7K6A1); assay: Inhibition of Plasmodium falciparum 3D7 histone deacetylase infected in human erythrocytes assessed as alteration of histone H3 acetylation after 3.5 hrs by SDS-PAGE; type: cell-based
T1 sequence (whole entry): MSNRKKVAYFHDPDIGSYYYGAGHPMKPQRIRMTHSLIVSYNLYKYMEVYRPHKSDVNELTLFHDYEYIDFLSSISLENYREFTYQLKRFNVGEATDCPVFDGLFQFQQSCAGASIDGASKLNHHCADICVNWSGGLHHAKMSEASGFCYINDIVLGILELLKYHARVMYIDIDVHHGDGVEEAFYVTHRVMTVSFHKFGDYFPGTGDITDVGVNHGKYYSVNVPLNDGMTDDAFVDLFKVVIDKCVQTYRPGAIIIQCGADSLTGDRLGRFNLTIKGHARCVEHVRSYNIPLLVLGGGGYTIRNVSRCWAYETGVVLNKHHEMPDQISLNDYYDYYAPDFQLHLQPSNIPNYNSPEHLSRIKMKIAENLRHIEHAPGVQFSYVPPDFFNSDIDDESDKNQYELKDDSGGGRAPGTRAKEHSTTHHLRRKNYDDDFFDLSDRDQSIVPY
How it was run: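 About 3 × 10^9 erythrocytes infected with late-trophozoite P. falciparum 3D7 were exposed to compound or to DMSO vehicle for 3.5 h at 37°C, and an untreated sample was taken at the start. Histones were extracted, about 6 × 10^8 parasites were loaded per lane on SDS–15% PAGE, and loading was checked by silver stain. Western blots were probed with anti-tetraacetyl-H4 and anti-diacetyl-H3 antisera and detected by ECL.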

Plasmodium berghei [10] = assay: Antimalarial activity against Plasmodium berghei infected in mouse assessed as parasitemia level at 32 mg/kg/day for 3 days measured on day 6 in presence of 3.6 mg/kg/day chloroquine (reference value: 37%); type: functional; how it was run: as §1
Plasmodium berghei [11] = assay: Antimalarial activity against Plasmodium berghei infected in mouse assessed as parasitemia level at 160 mg/kg/day for 3 days measured on day 3 in presence of 2 […] chloroquine (reference value: 0.46%); type: functional; how it was run: as §1
Plasmodium berghei [12] = assay: Antimalarial activity against Plasmodium berghei infected in mouse assessed as parasitemia level at split dose of 160 mg/kg/day, po for 3 days measured on day 6 relative to control; type: functional
How it was run: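 Blood-stage P. berghei model: mice inoculated ip with 10^6 parasitized erythrocytes. Oral treatment for 3 days, with the daily dose split, in hydroxyethylcellulose-Tween 20 vehicle. Day-6 parasitemia expressed as a fraction of control parasitemia.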

Mus musculus [13] = assay: Toxicity in Plasmodium berghei-infected mouse assessed as mortality at single dose of 40 mg/kg/day, po for 3 days; type: organism-based; parameters: route oral; settings: in vivo, 72 h
Plasmodium falciparum [14] = assay: Antimalarial activity against chloroquine-resistant Plasmodium falciparum FVO infected in Aotus lemurinus leminurus monkey assessed as reduction in parasitemia at 8 mg/kg/day, po for 3 days; type: functional, organism-based
[15] = Half life in ICR mouse at 50 mg/kg/day, sc by LC/MS analysis; type: ADME, organism-based; parameters: route subcutaneous; settings: in vivo
How it was run: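 Male ICR mice, 8 weeks old, got one 50 mg/kg dose either orally or subcutaneously, with three groups of six mice per route. One mouse per group was killed at 15, 30 and 60 min and at 3, 6 and 24 h. Plasma was deproteinized with 2 volumes of acetonitrile and analysed by LC-MS/MS on a C18 column against 0–500 ng/ml standards, with parent and acid metabolite measured in the same sample. Each six-mouse group was treated as one "animal" and fitted to a two-compartment model. AUC was taken by the linear trapezoidal rule extrapolated to infinity, and Cmax and Tmax were read per "animal".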

Plasmodium berghei [16] = assay: Antimalarial activity against Plasmodium berghei infected in mouse assessed as effect on cure rate at split dose of 640 mg/kg/day, po for 3 days; type: functional, organism-based
How it was run: (§2)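 Mice were infected ip with 10^6 P. berghei-parasitized erythrocytes. The compound was given in hydroxyethylcellulose-Tween 20 vehicle, 5 mice per group, starting on day 3 post-infection. Regimens were once-daily or split daily oral doses over 3 days, subcutaneous dosing, or dosing over 7 days. Read-outs were posttreatment parasitemia on day 6 as a fraction of controls and the number of mice cured.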

Plasmodium berghei [17] = assay: Antimalarial activity against Plasmodium berghei infected in mouse assessed as parasitemia level at 3.2 mg/kg/day for 3 days measured on day 6 in presence of 4 mg/kg/day chloroquine (reference value: 37%); type: functional
Mus musculus [18] = assay: Toxicity in Plasmodium berghei-infected mouse assessed as mortality at single dose of 20 mg/kg/day, po for 3 days; type: organism-based; parameters: route oral; settings: in vivo, 72 h
Plasmodium berghei [19] = assay: Antimalarial activity against Plasmodium berghei infected in mouse assessed as effect on cure rate at 130 mg/kg/day, po for 7 days; type: functional, organism-based; how it was run: as §2
Plasmodium berghei [20] = assay: Antimalarial activity against Plasmodium berghei infected in mouse assessed as parasitemia level at 32 mg/kg/day for 3 days measured on day 3 in presence of 3.6 mg/kg/day chloroquine (reference value: 0.46%); type: functional; how it was run: as §1
Plasmodium berghei [21] = assay: Antimalarial activity against Plasmodium berghei infected in mouse assessed as effect on cure rate at single dose of 40 mg/kg/day, po for 3 days; type: functional, organism-based; how it was run: as §2
Plasmodium berghei [22] = assay: Antimalarial activity against Plasmodium berghei infected in mouse assessed as parasitemia level at 3.2 mg/kg/day for 3 days measured on day 3 (reference value: 0.46%); type: functional
Plasmodium falciparum [23] = assay: Antimicrobial activity against Plasmodium falciparum D6 infected in Aotus lemurinus lemurinus monkey at […] in presence of mefloquine; type: functional

## Nc1cccc(-c2csc(NC(=O)CCCCCCC(=O)NO)n2)c1
Mus musculus [1]
  Activity: Non-toxic
Plasmodium berghei [2]
  Activity: 0.6%
Plasmodium berghei [3]
  Activity: inactive
Plasmodium berghei [4]
  Activity: 8.8%
Plasmodium falciparum [5]
  fractional inhibitory concentration index (FICI): 2.2
Plasmodium falciparum [6]
  IC50: 0.6 nM
Plasmodium berghei [7]
  Activity: 0%
Plasmodium berghei [8]
  Activity: inactive
[9]
  inhibition: Dose-dependent effect
Plasmodium berghei [10]
  Activity: 0.08%
Plasmodium berghei [11]
  Activity: 0.5%
Plasmodium berghei [12]
  fold change (FC): 0.03
Mus musculus [13]
  Activity: Non-toxic
Plasmodium falciparum [14]
  inhibition: inactive
[15]
  half-life: 8.5 h
Plasmodium berghei [16]
  Activity: inactive
Plasmodium berghei [17]
  Activity: 0.029%
Mus musculus [18]
  Activity: Non-toxic
Plasmodium berghei [19]
  Activity: inactive
Plasmodium berghei [20]
  Activity: 0.44%
Plasmodium berghei [21]
  Activity: inactive
Plasmodium berghei [22]
  Activity: 0.64%
Plasmodium falciparum [23]
  fractional inhibitory concentration index (FICI): 2.2
